Where “and” joins values, the source holds several entries; their conditions need not be identical. Equal values may be shown once.
Legend:
[1] = Hill coefficient at 50% saturation in the presence of effector
[2] = target: T1, Hemoglobin HbA (Homo sapiens) (UniProt P69905+P68871); assay: Oxygen pressure at which hemoglobin is 50% saturated with oxygen in the presence of the effector.; type: functional
Method in brief: (§1)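 Purified stripped human adult Hb in 50 mM bis-Tris, 100 mM NaCl, pH 7.2, at 60-70 µM heme, with effector at 0.5 mM. Catalase and EDTA were added, and the sample was saturated with carbogen. The curve was recorded on a Hemox analyzer as O₂ pressure was lowered over 45-60 min, with saturation read at 577/586.2 nm. P50 came from linear regression of 40-60% saturation points. Single runs, each with its own no-effector control.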

[3] = target: T1, Hemoglobin HbA (Homo sapiens); assay: Ratio of P50e to P50c (P50 control value with no effector present, 5 mmHg); type: functional; method in brief: as §1
Homo sapiens [4] = organism: Homo sapiens; assay: P50C is the control value in whole blood in experiment.; type: functional
Method in brief: (§2)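 Heparinized whole blood from healthy volunteers, kept on ice, was given the effector sodium salt from a 200 mM DMSO stock to 5.0 mM final. It was tonometered about 10-12 min at 37 °C and equilibrated at 20%, 40% and 60% O₂. pH, pCO₂, pO₂ and sO₂ were read by blood gas analyzer and co-oximeter, at least in duplicate. ΔP50 = P50e − P50c.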

Homo sapiens [5] = organism: Homo sapiens; assay: P50e is the value in the presence of the effector in whole blood in experiment 1 (in vitro); type: functional; method in brief: as §2
Homo sapiens [6] = organism: Homo sapiens; assay: P50e is the value in the presence of the effector in whole blood in experiment 2 (in vitro); type: functional; method in brief: as §2
[7] = The difference between P50e and P50c tested.; type: functional; method in brief: as §2

T1 sequence (P68871 2-147 partner limits assumed): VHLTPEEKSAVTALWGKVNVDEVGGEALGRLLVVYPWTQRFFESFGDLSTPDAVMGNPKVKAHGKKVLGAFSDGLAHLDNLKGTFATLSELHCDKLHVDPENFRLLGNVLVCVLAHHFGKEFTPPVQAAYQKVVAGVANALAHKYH
T1 sequence (P69905 2-142 limits assumed): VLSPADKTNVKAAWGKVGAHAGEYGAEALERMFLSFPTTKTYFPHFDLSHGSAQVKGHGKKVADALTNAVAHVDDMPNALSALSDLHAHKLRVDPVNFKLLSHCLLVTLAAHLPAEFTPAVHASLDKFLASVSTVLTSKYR

Structure (SMILES)	Hill coefficient (n50) [1]	P50e [2]	P50e/P50c [3]	P50c (Homo sapiens [4])	P50e (Homo sapiens [5])	P50e (Homo sapiens [6])	ΔP50 (P50e minus P50c) [7]	P50C (Homo sapiens [4])
Cc1cc(Cl)cc(NC(=O)Cc2ccc(OC(C)(C)C(=O)O)cc2)c1	2.4	21 mmHg	4.4	–	–	–	–	–
Cc1cc(C)cc(NC(=O)Cc2ccc(OC3(C(=O)O)CCCC3C)cc2)c1 (racemic)	2.3 and 1.6	21.6 mmHg	4.3	26.5 mmHg	66 mmHg	67.2 mmHg	40.1 mmHg	–
Cc1cc(Cl)cc(NC(=O)Cc2ccc(OC(C)C(=O)O)cc2)c1 (stereo unspecified)	2.6	9.4 mmHg	1.9	–	–	–	–	–
Cc1cc(C)cc(NC(=O)Cc2ccc(OC(C)C(=O)O)cc2)c1 (single isomer, unassigned; (+)) [listing 1 of 2 here]	–	–	–	27.3 mmHg	47.4 mmHg	48.7 mmHg	–	–
CCC(C)(Oc1ccc(CC(=O)Nc2cc(C)cc(C)c2)cc1)C(=O)O (stereo in doubt; (-)-10)	2.3	10.5 mmHg	2.1	–	–	–	–	–
Cc1cc(C)cc(NC(=O)Cc2ccc(OC(C)C(=O)O)cc2)c1 (racemic) [listing 1 of 2 here]	2.6 and 2	9.3 mmHg	1.9	–	–	–	18.2 mmHg	–
CCC(Oc1ccc(CC(=O)Nc2cc(C)cc(C)c2)cc1)C(=O)O (single isomer, unassigned; (-))	2.8	9.8 mmHg	2	–	–	–	–	–
Cc1cc(C)cc(NC(=O)Cc2ccc(OC3(C(=O)O)CCC(C)C3)cc2)c1 (stereo unspecified)	2.5	12.9 mmHg	2.6	–	–	–	–	–
Cc1cc(C)cc(NC(=O)Cc2ccc(O[C@]3(C(=O)O)CCC[C@H]3C)cc2)c1	2.4 and 1.6	30.7 mmHg	6.1	27.9 mmHg	78.5 mmHg	72.5 mmHg	47.6 mmHg	–
Cc1cc(C)cc(NC(=O)Cc2ccc(O[C@@]3(C(=O)O)CCO[C@@H]3C)cc2)c1	2.8	7.7 mmHg	1.5	–	–	–	–	–
CC(Oc1ccc(CC(=O)Nc2ccc3c(c2)CCC3)cc1)C(=O)O (stereo unspecified)	2.7	6.3 mmHg	1.3	–	–	–	–	–
Cc1cc(C)cc(NC(=O)Cc2ccc(OC(F)C(=O)O)cc2)c1 (stereo unspecified)	2.5	5.9 mmHg	1.2	–	–	–	–	–
CCC(C)(Oc1ccc(CC(=O)Nc2ccc3c(c2)CCC3)cc1)C(=O)O (stereo unspecified)	2.3	10.6 mmHg	2.1	–	–	–	–	–
CCC(C)(Oc1ccc(CC(=O)Nc2cc(C)cc(C)c2)cc1)C(=O)O (single isomer, unassigned; (+))	2.4	17.4 mmHg	3.5	–	–	–	–	–
Cc1cc(Cl)cc(NC(=O)Cc2ccc(OC3(C(=O)O)CCC(C)C3)cc2)c1 (stereo unspecified)	2.4	14 mmHg	2.8	–	–	–	–	–
Cc1cc(C)cc(NC(=O)Cc2ccc(OC(C)C(=O)O)cc2)c1 (single isomer, unassigned; (-)) [listing 1 of 2 here]	–	–	–	27.8 mmHg	39.7 mmHg	40.5 mmHg	–	–
CCC(Oc1ccc(CC(=O)Nc2cc(C)cc(Cl)c2)cc1)C(=O)O (stereo unspecified)	2.6	13.1 mmHg	2.6	–	–	–	–	–
Cc1cc(C)cc(NC(=O)Cc2ccc(OC3(C(=O)O)CCOCC3)cc2)c1	2.4	7.6 mmHg	1.5	–	–	–	–	–
COCC(C)(Oc1ccc(CC(=O)Nc2cc(C)cc(C)c2)cc1)C(=O)O (stereo unspecified)	2.4	8.4 mmHg	1.7	–	–	–	–	–
CCCC(Oc1ccc(CC(=O)Nc2cc(C)cc(C)c2)cc1)C(=O)O (stereo unspecified)	2.5	16.1 mmHg	3.2	–	–	–	–	–

Structure (SMILES)	Hill coefficient (n50) [1]	P50e [2]	P50e/P50c [3]	P50c (Homo sapiens [4])	P50e (Homo sapiens [5])	P50e (Homo sapiens [6])	ΔP50 (P50e minus P50c) [7]	P50C (Homo sapiens [4])
CCC(C)(Oc1ccc(CC(=O)Nc2cc(C)cc(Cl)c2)cc1)C(=O)O (stereo unspecified)	2.5	16.6 mmHg	3.3	–	–	–	–	–
CCC(Oc1ccc(CC(=O)Nc2ccc3c(c2)CCC3)cc1)C(=O)O (stereo unspecified)	2.6	9.1 mmHg	1.8	–	–	–	–	–
CCC(C)(Oc1ccc(CC(=O)Nc2cc(C)cc(C)c2)cc1)C(=O)O (stereo in doubt; 10)	2.4	13.3 mmHg	2.7	–	–	–	–	–
Cc1cc(C)cc(NC(=O)Cc2ccc(OC(C)C(=O)O)cc2)c1 (single isomer, unassigned; (+)) [listing 2 of 2 here]	2.6 and 1.9	9.8 mmHg	2	–	–	–	20.7 mmHg	–
CCC(Oc1ccc(CC(=O)Nc2cc(C)cc(C)c2)cc1)C(=O)O (stereo in doubt; 32)	2.7	13 mmHg	2.6	–	–	–	–	–
CC1CCC(Oc2ccc(CC(=O)Nc3ccc4c(c3)CCC4)cc2)(C(=O)O)C1 (stereo unspecified)	2.6	12.7 mmHg	2.5	–	–	–	–	–
Cc1cc(C)cc(NC(=O)Cc2ccc(OC(C)C(=O)O)cc2)c1 (racemic) [listing 2 of 2 here]	–	–	–	27.2 mmHg	47.2 mmHg	43.5 mmHg	–	–
Cc1cc(C)cc(NC(=O)Cc2ccc(OC3(C(=O)O)CCCC3)cc2)c1	2.4 and 1.66	25.7 mmHg	5.1	–	74.7 mmHg	67.7 mmHg	42.3 mmHg	28.9 mmHg
CC(C)(Oc1ccc(CC(=O)Nc2ccc3c(c2)CCC3)cc1)C(=O)O	2.6	15.3 mmHg	3	–	–	–	–	–
CCCC(C)(Oc1ccc(CC(=O)Nc2cc(C)cc(C)c2)cc1)C(=O)O (stereo unspecified)	2.7	11.7 mmHg	2.3	–	–	–	–	–
CCCCC(Oc1ccc(CC(=O)Nc2cc(C)cc(C)c2)cc1)C(=O)O (stereo unspecified)	2.5	17 mmHg	3.4	–	–	–	–	–
Cc1cc(C)cc(NC(=O)Cc2ccc(OC(C)C(=O)O)cc2)c1 (single isomer, unassigned; (-)) [listing 2 of 2 here]	2.5 and 2.2	6.6 mmHg	1.3	–	–	–	12.3 mmHg	–
Cc1cc(C)cc(NC(=O)Cc2ccc(OC(C)(C)C(=O)O)cc2)c1 [EFAPROXIRAL]	2.3 and 1.47	23.4 mmHg	4.7	29.8 mmHg	76.5 mmHg	73.4 mmHg	45.2 mmHg	–
Cc1cc(C)cc(NC(=O)Cc2ccc(OC3(C(=O)O)CCCC(C)C3)cc2)c1 (stereo unspecified)	2.5	10.3 mmHg	2.1	–	–	–	–	–
Cc1cc(C)cc(NC(=O)Cc2ccc(OC3(C(=O)O)CCOC3C)cc2)c1 (stereo unspecified)	2.4	7.6 mmHg	1.5	–	–	–	–	–
Cc1cc(C)cc(NC(=O)Cc2ccc(O[C@]3(C(=O)O)CCO[C@H]3C)cc2)c1	2.6	9.3 mmHg	1.9	–	–	–	–	–
CC1CCCC1(Oc1ccc(CC(=O)Nc2ccc3c(c2)CCC3)cc1)C(=O)O (stereo unspecified)	2.6	13.8 mmHg	2.8	–	–	–	–	–
Cc1cc(Cl)cc(NC(=O)Cc2ccc(OC3(C(=O)O)CCCC3C)cc2)c1 (stereo unspecified)	2.4	21.9 mmHg	4.4	–	–	–	–	–
CCC(Oc1ccc(CC(=O)Nc2cc(C)cc(C)c2)cc1)C(=O)O (single isomer, unassigned; (+))	2.7	18 mmHg	3.6	–	–	–	–	–
